In ChEMBL document CHEMBL3865847, “The synthesis and biological evaluation of alkyl and benzyl naphthyridinium analogs of eupolauridine as potential antimicrobial and cytotoxic agents” (Bioorg Med Chem, 2016):

Key:
[1] = Cytotoxicity against human BT549 cells assessed as cell growth inhibition after 48 hrs by neutral red dye based assay; assay type: functional; details: BT-549, 48 h
Outline: (§1)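 Cells kept in RPMI-1640 with 10% bovine serum and 60 µg/mL amikacin, 37 °C, 5% CO2. Seeded at 25,000 cells/well, left 24 h to adhere. Samples diluted in RPMI added, highest final concentration 10 µg/mL. Growth measured by neutral red uptake after 48 h exposure.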

[2] = system: Candida albicans; assay: Antimicrobial activity against Candida albicans B311; assay type: functional
Outline: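 Cultured in Sabouraud dextrose broth 24 h, counted by hemocytometer, diluted to 10,000 CFU/mL. Added to serially diluted samples in 96-well plates, top final concentration 50 µg/mL (≤2.5% DMSO), incubated 37 °C. Growth by A630. MIC is the lowest concentration giving 80% inhibition against controls; IC50 from concentration versus % growth plots.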

[3] = Inhibition of Candida albicans DNA topoisomerase 1 using pHOT1 as substrate after 30 mins by agarose gel electrophoresis
Outline: (§2)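 Relaxation of supercoiled to relaxed DNA by TopoI measured with a commercial TopoI drug kit following kit protocol. IC50 calculated from dose-response curves of % inhibition versus concentration.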

[4] = Cytotoxicity against human KB cells assessed as cell growth inhibition after 48 hrs by neutral red dye based assay; assay type: functional; outline: as §1
[5] = Cytotoxicity against human SKOV3 cells assessed as cell growth inhibition after 48 hrs by neutral red dye based assay; assay type: functional; details: SK-OV-3, 48 h; outline: as §1
[6] = molecular target: T1, DNA topoisomerase 1 (Homo sapiens, UniProt P11387); assay: Inhibition of human DNA topoisomerase 1 using pHOT1 as substrate after 30 mins by agarose gel electrophoresis; outline: as §2
T1 sequence (P11387 whole entry): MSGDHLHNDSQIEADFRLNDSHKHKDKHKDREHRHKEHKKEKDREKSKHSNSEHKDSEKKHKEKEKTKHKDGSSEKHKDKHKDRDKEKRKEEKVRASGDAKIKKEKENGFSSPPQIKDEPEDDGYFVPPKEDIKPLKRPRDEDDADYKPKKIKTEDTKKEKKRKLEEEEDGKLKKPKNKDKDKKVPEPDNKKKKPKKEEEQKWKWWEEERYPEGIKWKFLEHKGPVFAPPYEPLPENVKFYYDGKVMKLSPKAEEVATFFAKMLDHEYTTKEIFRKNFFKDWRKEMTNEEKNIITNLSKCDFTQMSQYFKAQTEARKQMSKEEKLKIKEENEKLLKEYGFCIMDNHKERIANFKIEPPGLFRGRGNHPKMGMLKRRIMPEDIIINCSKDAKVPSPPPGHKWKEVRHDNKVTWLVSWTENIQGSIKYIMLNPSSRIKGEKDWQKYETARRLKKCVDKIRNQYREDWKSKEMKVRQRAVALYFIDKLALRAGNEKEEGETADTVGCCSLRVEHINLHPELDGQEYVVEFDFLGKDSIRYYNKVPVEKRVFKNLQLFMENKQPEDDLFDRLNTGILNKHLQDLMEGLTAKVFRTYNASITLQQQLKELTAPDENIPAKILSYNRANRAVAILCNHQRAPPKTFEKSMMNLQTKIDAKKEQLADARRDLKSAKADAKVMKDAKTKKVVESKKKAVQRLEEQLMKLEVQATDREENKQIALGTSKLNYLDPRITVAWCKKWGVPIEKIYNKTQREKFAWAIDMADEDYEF

[7] = system: Cryptococcus neoformans; assay: Antimicrobial activity against Cryptococcus neoformans ATCC 52657; assay type: functional
Outline: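 Grown in mycophil broth 72 h, hemocytometer-counted, diluted to 200,000 CFU/mL. Exposed to diluted samples in 96-well plates, maximum final 50 µg/mL (DMSO up to 2.5%), incubated 30 °C. A630 readout. MIC is the lowest concentration inhibiting 80% of growth versus controls; IC50 read from concentration versus % growth graphs.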

[8] = Selectivity index, ratio of IC50 for human DNA topoisomerase 1 to IC50 for Candida albicans DNA topoisomerase 1
[9] = Cytotoxicity against African green monkey Vero cells assessed as cell growth inhibition at 10 ug/ml after 48 hrs by neutral red dye based assay; assay type: toxicity; details: chlorocebus sabaeus; outline: as §1
[10] = system: Plasmodium falciparum; assay: Antimalarial activity against Plasmodium falciparum D6 infected in RBC after 48 hrs by lactate dehydrogenase assay; assay type: functional; details: D6, 48 h
Outline: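 Parasites grown in A+ human erythrocytes in RPMI 1640 with 10% A+ human serum, 25 mM HEPES, 27 mM bicarbonate, 60 µg/mL amikacin, 37 °C under 90% N2/5% O2/5% CO2. Infected cells exposed 48 h in microtiter wells, highest concentration 4.8 µg/mL. Growth read by Malstat reagent (parasite LDH) with nitro blue tetrazolium reduction, absorbance 630 nm.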

[11] = system: Pseudomonas aeruginosa; assay: Antimicrobial activity against Pseudomonas aeruginosa ATCC 15442; assay type: functional
Outline: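 Pseudomonas grown 24 h in trypticase soy broth, diluted 1:50. Combined with diluted samples in 96-well plates, top final concentration 50 µg/mL (≤2.5% DMSO), 37 °C incubation. Growth read at 630 nm. MIC is the lowest tested concentration inhibiting 80% of growth versus controls; IC50 from concentration versus % growth graphs.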

[12] = Cytotoxicity against human SK-MEL cells assessed as cell growth inhibition after 48 hrs by neutral red dye based assay; assay type: functional; outline: as §1
[13] = system: Staphylococcus aureus; assay: Antimicrobial activity against methicillin-resistant Staphylococcus aureus; assay type: functional
Outline: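 MRSA precultured 24 h, diluted 1:50 in broth, added to serially diluted samples in 96-well plates (highest final DMSO 2.5%), incubated at 37 °C. Growth measured as absorbance at 630 nm versus controls. MIC is the lowest concentration giving 80% inhibition; IC50 (50% inhibition) is read from concentration versus % growth plots.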

[14] = system: Mycobacterium intracellulare; assay: Antimicrobial activity against Mycobacterium intracellulare ATCC 23068; assay type: functional
Outline: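 Mycobacterium grown 72 h in Middlebrook medium with OADC supplement, diluted 1:30 in broth. Incubated at 37 °C with diluted samples in 96-well plates, highest final 50 µg/mL, DMSO at most 2.5%. Absorbance at 630 nm. MIC = lowest concentration with 80% growth inhibition relative to controls; IC50 from concentration versus % growth plots.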

| Compound | IC50 [1] [µg/mL] | IC50 [2] [µg/mL] | MIC80 [2] [µg/mL] | IC50 [3] [µg/mL] | IC50 [4] [µg/mL] | IC50 [5] [µg/mL] | IC50 [6] [µM] | IC50 [7] [µg/mL] | MIC80 [7] [µg/mL] | Ratio IC50 [8] | Activity [9] | IC50 [10] [µg/mL] | IC50 [11] [µg/mL] | IC50 [12] [µg/mL] | IC50 [13] [µg/mL] | MIC80 [14] [µg/mL] |
| --- | --- | --- | --- | --- | --- | --- | --- | --- | --- | --- | --- | --- | --- | --- | --- | --- |
| CC[n+]1ccc2c3c(nc4ccccc42)-c2ccccc2-c31.[I-] | > 10 | 16.7 | 25 | 0.7 | 6.8 | 1.3 | 1.71 | 6 | 12.5 | 1 | Non-Toxic | 0.033 | 50 | – | – | – |
| Cc1cc2c3c(nc4ccccc42)-c2ccccc2-c3[n+]1C.[I-] | 5.4 | 25 | 50 | 0.5 | 3.5 | 4.5 | 1.71 | 1.83 | 3.12 | 0.71 | Non-Toxic | 0.02 | – | > 10 | 25 | – |
| Brc1cccc(C[n+]2ccc3ccnc4c3c2-c2ccccc2-4)c1.[Br-] | 1.15 | 2.5 | 6.25 | 21 | 0.18 | 0.095 | 48.4 | 0.3 | 0.78 | 0.95 | Non-Toxic | 0.013 | 40 | 0.65 | – | 50 |
| COc1ccc2c(c1)-c1c3c-2nccc3cc[n+]1Cc1ccccc1.[Br-] | 1.1 | 16.7 | 25 | 5.75 | 0.2 | 0.15 | 12.3 | 0.7 | 1.56 | 1.15 | Non-Toxic | 0.032 | – | 1.5 | – | 50 |
| C[n+]1ccc2c3c(nc4ccccc42)-c2ccccc2-c31.[I-] | 7 | 23.3 | 25 | 1.5 | 6.5 | 1.3 | 4.54 | 2 | 6.25 | – | Non-Toxic | 0.033 | – | – | 20 | – |
| Cc1ccc2c(c1)-c1c3c-2nccc3cc[n+]1Cc1ccccc1.[Br-] | 1.8 | 6.17 | 12.5 | 15 | 0.52 | 0.58 | 45 | 0.48 | 1.56 | 0.86 | Non-Toxic | 0.062 | – | 1.4 | – | 50 |
| C[n+]1ccc2c3c(nc4cc5c(cc42)OCO5)-c2ccccc2-c31.[I-] | 1.2 | 16.1 | 25 | 0.425 | 4.2 | 1.2 | 1.02 | 0.37 | 1.56 | 0.94 | Non-Toxic | 0.028 | – | 5 | – | 50 |
| C[n+]1ccc2c3c(nc4ccccc42)-c2ccccc2-c31.Cc1ccc(S(=O)(=O)[O-])cc1 | 7.5 | 35 | – | 0.7 | 4.4 | 1.3 | 1.59 | 1.93 | 6.25 | – | Non-Toxic | 0.0385 | 50 | > 10 | – | – |
| Cc1ccc(C[n+]2ccc3ccnc4c3c2-c2ccccc2-4)cc1.[Br-] | – | 3.17 | 6.25 | 11 | 6.8 | < 1.1 | 28.3 | 0.33 | 0.78 | 1 | Non-Toxic | 0.0095 | – | 1.9 | 35 | 50 |
| Clc1cccc(C[n+]2ccc3ccnc4c3c2-c2ccccc2-4)c1.[Br-] | 1.6 | 3 | 6.25 | 21 | 0.68 | 0.055 | 53.7 | 0.18 | 0.78 | 0.95 | Non-Toxic | 0.0042 | – | 1.15 | – | 50 |
